Columns and labels:
[1] = Cytotoxicity against human MT4 cells after 96 hrs by MTT assay; assay type: cell-based
In short: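 Exponentially growing MT-4 cells seeded at 1×10^5 cells/mL in RPMI-1640 with 10% FBS, penicillin and streptomycin. Incubated with serial compound dilutions at 37 °C, 5% CO2 for 96 h; viability by MTT. CC50 by linear regression relative to untreated controls; mean of three independent determinations.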

[2] = test system: Human immunodeficiency virus 1; assay: Antiviral activity against HIV1 3B infected in human MT4 cells assessed as inhibition of virus-induced cytopathogenicity after 4 days by MTT assay; assay type: functional, organism-based; conditions: Human immunodeficiency virus 1, 3B, MT4, 96 h
In short: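 MT-4 cells (1×10^4 per well) were infected with HIV-1 IIIB at 100 CCID50, m.o.i. 0.01, together with serial compound dilutions. Viability was read by MTT after 4 days at 37 °C. EC50 was taken by linear regression versus untreated controls. Mean of three determinations.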

[3] = Cytotoxicity against MDBK cells after 48 to 96 hrs by MTT assay; assay type: cell-based, Bos taurus; conditions: cattle
In short: (§1)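 MDBK seeded at 6×10^5 and BHK at 1×10^6 cells/mL in MEM-Earle's with L-glutamine, 1 mM pyruvate, kanamycin, plus 10% horse serum (MDBK) or 10% FBS (BHK). Cells were grown at 37 °C, 5% CO2 with serial compound dilutions (DMSO stocks diluted in medium). Viability by MTT after 48–96 h. CC50 was taken by linear regression versus untreated controls; three independent determinations.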

[4] = Antiviral activity against Bovine viral diarrhea virus 1-NADL infected in MDBK cells assessed as inhibition of virus-induced cytopathogenicity after 3 to 4 days by MTT assay; assay type: functional, cell-based; conditions: Bovine viral diarrhea virus isolates and strains
In short: (§2)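 Host cells were seeded in 96-well plates at 3×10^4 cells/well (MDBK) or 5×10^4 cells/well (BHK-21) and grown to confluent monolayers overnight. They were infected at m.o.i. 0.01 in maintenance MEM with 0.5% inactivated FBS. Serial compound dilutions were added after 1 h. Viability was read by MTT after 3–4 days at 37 °C. EC50 was taken by linear regression against untreated controls. Mean of three determinations.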

[5] = Cytotoxicity against BHK21 cells after 48 to 96 hrs by MTT assay; assay type: cell-based, Mesocricetus auratus, BHK-21; conditions: hamster; in short: as §1
Yellow fever virus = assay: Antiviral activity against Yellow fever virus 17D Stamaril Pasteur J07B01 infected in hamster BHK21 cells assessed as inhibition of virus-induced cytopathogenicity after 3 to 4 days by MTT assay; assay type: functional, cell-based; conditions: Stamaril Pasteur J07B01, BHK-21; in short: as §2
Reovirus sp. = assay: Antiviral activity against Reovirus type-1 3651 infected in hamster BHK21 cells assessed as inhibition of virus-induced cytopathogenicity after 3 to 4 days by MTT assay; assay type: functional, organism-based; conditions: Reovirus sp., 3651, BHK-21; in short: as §2
[6] = Cytotoxicity against african green monkey Vero 76 cells after 48 to 96 hrs by crystal violet staining; assay type: cell-based; conditions: chlorocebus sabaeus
In short: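 Vero-76 cells were seeded at 4×10^5 cells/mL in D-MEM with L-glutamine, kanamycin and 10% FBS, then exposed to serial compound dilutions at 37 °C, 5% CO2 for 48–96 h. Viability was read by crystal violet staining. 50% cytotoxic concentration by linear regression relative to untreated controls; mean of three independent determinations.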

Coxsackievirus B5 = assay: Antiviral activity against Human coxsackievirus B5 Ohio-1 infected in african green monkey Vero 76 cells assessed as reduction of virus-induced plaque formation after 3 days using crystal violet staining; assay type: functional, organism-based; conditions: Enterovirus B, Ohio-1, Vero, 72 h
Poliovirus 1 = assay: Antiviral activity against Human poliovirus 1 strain Sabin Chat infected in african green monkey Vero 76 cells assessed as virus-induced reduction of plaque formation after 2 days using crystal violet staining; assay type: functional, cell-based; conditions: Enterovirus C, 48 h
Human orthopneumovirus = assay: Antiviral activity against Human respiratory syncytial virus A2 infected in african green monkey Vero 76 cells assessed as reduction of virus-induced plaque formation after 5 days using crystal violet staining; assay type: functional, organism-based; conditions: 120 h
[7] = test system: Vesicular stomatitis Indiana virus; assay: Antiviral activity against clinical isolate Vesicular stomatitis Indiana virus infected in african green monkey Vero 76 cells assessed as reduction of virus-induced plaque formation after 2 days using crystal violet staining; assay type: functional, organism-based; conditions: 48 h
[8] = Antiviral activity against Vaccinia virus Lister Elstree infected in african green monkey Vero 76 cells assessed as reduction of virus-induced plaque formation after 3 days using crystal violet staining; assay type: functional, cell-based; conditions: 72 h
Human alphaherpesvirus 1 = assay: Antiviral activity against Human herpesvirus 1 strain KOS infected in african green monkey Vero 76 cells assessed as reduction of virus-induced plaque formation after 3 days using crystal violet staining; assay type: functional, organism-based; conditions: Human alphaherpesvirus 1, KOS, 72 h

Row | Compound | CC50 at 96 h [1] [µM] | EC50 [2] [µM] | CC50 [3] [µM] | EC50 [4] [µM] | CC50 [5] [µM] | EC50 (Yellow fever virus) [µM] | EC50 (Reovirus sp.) [µM] | CC50 [6] [µM] | EC50 (Coxsackievirus B5) [µM] | EC50 (Poliovirus 1) [µM] | EC50 (Human orthopneumovirus) [µM] | EC50 [7] [µM] | EC50 [8] [µM] | EC50 (Human alphaherpesvirus 1) [µM]
1 | c1ccc(-c2nc3cc4cccnc4cc3[nH]2)cc1 | 28 | > 28 | 80 | 10 | 40 | > 40 | 13 | > 100 | 19 | 37 | > 100 | > 100 | > 100 | > 100
2 | Clc1c2ncccc2cc2nc(-c3ccccc3)[nH]c12 | 29 | > 29 | 65 | 4 | 35 | > 35 | 10 | > 100 | 36 | 53 | > 100 | > 100 | > 100 | > 100
3 | Clc1ccc(-c2nc3cc4cccnc4cc3[nH]2)cc1 | 100 | > 100 | > 100 | 18 | > 100 | > 100 | > 100 | > 100 | 43 | > 100 | > 100 | > 100 | > 100 | > 100
4 | Nc1ccc(-c2nc3cc4cccnc4c(Cl)c3[nH]2)cc1 | 15 | > 15 | 45 | 10 | 42 | > 42 | > 42 | > 100 | 78 | > 100 | > 100 | > 100 | > 100 | > 100
5 | CC(=O)Nc1ccc(-c2nc3cc4cccnc4c(Cl)c3[nH]2)cc1 | > 100 | > 100 | > 100 | 11 | > 100 | > 100 | 51 | > 100 | > 100 | > 100 | > 100 | > 100 | > 100 | > 100
6 | COc1ccccc1-c1nc2cc3cccnc3cc2[nH]1 | 14 | > 14 | 11 | ≥ 11 | 32 | > 32 | > 32 | 75 | 47 | > 75 | > 75 | > 75 | > 75 | > 75
7 | Clc1ccc(-c2nc3cc4cccnc4cc3[nH]2)cc1Cl | > 100 | > 100 | > 100 | > 100 | > 100 | > 100 | > 100 | > 100 | > 100 | > 100 | > 100 | > 100 | > 100 | > 100
8 | c1ccc(-c2ccc(-c3nc4cc5cccnc5cc4[nH]3)cc2)cc1 | 8 | > 8 | ≥ 100 | 60 | 20 | > 20 | > 20 | 80 | 3 | > 80 | > 80 | > 80 | > 80 | > 80
9 | Clc1c2ncccc2cc2nc(C3CCCCC3)[nH]c12 | 57 | > 57 | 73 | 19 | 26 | > 26 | > 26 | > 100 | 43 | 80 | > 100 | ≥ 100 | ≥ 100 | > 100
10 | Oc1ccnc2c(Cl)c3[nH]c(-c4ccccc4)nc3cc12 | > 100 | > 100 | > 100 | > 100 | 75 | > 75 | > 75 | > 100 | > 100 | > 100 | > 100 | > 100 | > 100 | > 100
11 | Clc1c2ncccc2cc2nccnc12 | 82 | > 82 | 6.5 | > 6.5 | 70 | > 70 | > 70 | 90 | 50 | > 90 | > 90 | > 90 | 57 | 90
12 | Oc1ccnc2c(Cl)c3nccnc3cc12 | 42 | > 42 | 63 | > 63 | 85 | > 85 | > 85 | 90 | > 90 | > 90 | > 90 | > 90 | > 90 | 90
13 | Clc1c2ncccc2cc2nc(CBr)c(CBr)nc12 | 16 | > 16 | 20 | > 20 | > 100 | > 100 | > 100 | > 100 | > 100 | > 100 | > 100 | > 100 | > 100 | > 100
14 | Clc1c2ncccc2cc2ncc(-c3ccccc3)nc12 | > 100 | > 100 | > 100 | 18 | > 100 | > 100 | > 100 | > 100 | > 100 | > 100 | > 100 | > 100 | > 100 | > 100
15 | Clc1c2ncccc2cc2nc(-c3ccccc3)c(-c3ccccc3)nc12 | > 100 | > 100 | > 100 | > 100 | > 100 | > 100 | > 100 | > 100 | > 100 | > 100 | > 100 | > 100 | > 100 | > 100
16 | CCc1nc2cc3cccnc3c(Cl)c2[nH]c1=O | 51 | > 51 | 75 | 6.5 | 95 | > 95 | 36 | 100 | > 100 | > 100 | 18 | 35 | > 100 | > 100
17 | CC(C)c1nc2cc3cccnc3c(Cl)c2[nH]c1=O | 48 | > 48 | 100 | 5 | > 100 | > 100 | 47 | > 100 | > 100 | > 100 | 38 | 62 | > 100 | > 100
18 | CCOC(=O)C(C)c1nc2cc3cccnc3c(Cl)c2[nH]c1=O (stereo unspecified) | 59 | > 59 | > 100 | 19 | > 100 | > 100 | > 100 | > 100 | > 100 | ≥ 100 | > 100 | ≥ 100 | > 100 | ≥ 100
19 | O=c1[nH]c2c(Cl)c3ncccc3cc2nc1-c1ccccc1 | 61 | > 61 | > 100 | 5 | > 100 | > 100 | 100 | > 100 | > 100 | > 100 | > 100 | 100 | 39 | > 100
